# Most compounds without a hit are left out; they make up all but 1.6% or so of the library.
# S100A4 MyoIIA: inhibitors of S100A4-myosin IIA peptide binding, primary screen, biochemical, fluorescence polarization, TAMRA-MyoIIA peptide; Protein S100-A4 (Homo sapiens), P26447; inhibition, % at 10.7 µM; 360,000 tested, 0.14% active; AID 652163, 2013;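 active = mean inhibition of at least 70% across replicates, with every replicate also reaching that level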
# Target sequence (P26447 whole entry, looked up): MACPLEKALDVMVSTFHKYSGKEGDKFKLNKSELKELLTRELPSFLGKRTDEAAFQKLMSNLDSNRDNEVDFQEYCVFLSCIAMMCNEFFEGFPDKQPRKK
#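 Test system – S100A4 monomer (human) · Compound – single-point compound testing · Schedule – 5 min incubation before reading · Probe or stimulus – TAMRA-labelled myosin IIA heavy-chain peptide probe, 5 nM · Benchmarks – neutral control DMSO, positive control TFP · Medium – Calcium-containing HEPES buffer, pH 7.2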
# RAD54 inh: inhibitors of human RAD54 branch migration, primary screen, biochemical, fluorescence, single point. DNA repair and recombination protein RAD54-like (Homo sapiens), Q92698. RAD54 Holliday junction branch migration, FAM/BHQ fluorescence. inhibition, % at 10.4 µM. 360,000 tested, 0.14% active. AID 602329, 2012;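 active = mean normalized replicate activity at least 40 and at least half of replicates scoring 40 or more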;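 note: inhibitors cause a drop in the FAM fluorescence signal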
# dFosB act-1: activators of delta FosB homodimer, primary screen, biochemical, fluorescence polarization, TAMRA-CDK5 oligo, single point. 340,000 tested, 0.99% active. Protein FosB (Mus musculus), P13346. AID 493131, 2011. purified delta FosB; percent of positive-control signal above neutral wells. activation, % at 25 µM;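 active = mean activation above about 17%, with every replicate also reaching it, limit read from the data, passing the limit was not always enough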
# Target sequence (P13346 whole entry, looked up): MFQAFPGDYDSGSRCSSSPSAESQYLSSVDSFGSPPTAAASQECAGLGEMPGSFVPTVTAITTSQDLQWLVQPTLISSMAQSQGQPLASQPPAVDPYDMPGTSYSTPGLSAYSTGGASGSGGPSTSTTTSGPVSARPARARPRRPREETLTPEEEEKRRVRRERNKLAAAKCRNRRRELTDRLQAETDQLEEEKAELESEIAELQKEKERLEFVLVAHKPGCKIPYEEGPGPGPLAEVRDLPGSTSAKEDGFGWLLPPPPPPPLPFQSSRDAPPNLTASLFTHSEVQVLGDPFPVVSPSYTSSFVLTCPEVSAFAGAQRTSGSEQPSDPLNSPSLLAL
# SR-BI uptake up: activators of SR-BI mediated DiI-HDL uptake, primary screen, ldlA[mSR-BI] CHO cells, DiI fluorescence; activation, % at 12.5 µM; 320,000 tested, 0.096% active; 3 h; 100 = double the neutral-control signal;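 active = mean replicate activation of at least 60% and every replicate at or above 60%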
#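 Material: SR-BI-overexpressing, LDLR-lacking CHO cells; schedule: compound exposure 3 h, 37 °C; reagent: DiI-labelled HDL at 10 µg/mL final; technique: bottom-read fluorescence, 550/595 nm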
# SR-BI DiI inh: inhibitors of SR-BI mediated HDL lipid uptake, primary screen, ldlA[mSR-BI] cells, fluorescence, single point; 320,000 tested, 0.96% active; inhibition, % at 12.5 µM; AID 488896, 2010; ldlA[mSR-BI] CHO cells, DiI-HDL uptake fluorescence, 3 h;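 active = mean replicate inhibition of at least 70% and a set share of replicates each scoring 70 or more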
# PvdQ acylase: P. aeruginosa PvdQ acylase inhibitors, primary screen, biochemical, fluorescence, plate reader and imaging, single point; 340,000 tested, 0.063% active; purified PvdQ acylase; AID 488965, 2010; inhibition, % at 10 µM; PvdQ acylase [Pseudomonas aeruginosa LESB58]; in the data active = inhibition above about 30%, passing the limit was not always enough
# dFosB act-2: activators of mouse delta FosB DNA binding, confirmation, biochemical, fluorescence polarization, TAMRA-CDK5 oligo, cherry-picked samples. shares compounds with dFosB act-1. purified delta FosB; normalised: neutral wells 0, positive control 100. activation, % at 24.9 µM. 2,400 tested, under 10 active. AID 588690, 2011;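 active = highest replicate activation at or above 34% and every replicate reaching that threshold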;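 note: higher polarization means more probe DNA bound by delta FosB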
# Numbers stand for hits; n = inactive; u = inconclusive; x = no result shown.
SMILES,S100A4 MyoIIA,RAD54 inh,dFosB act-1,SR-BI uptake up,SR-BI DiI inh,PvdQ acylase,dFosB act-2
Cc1cc(Nc2cccc(Cl)c2)nc(NCc2ccccc2)n1,n,x,41,n,n,n,n
Cc1ccc(NC(=O)Cn2cc(C(F)(F)F)cc(Cl)c2=O)cc1Cl,n,x,22.7,n,n,n,n
O=C(CCN1CCCCC1)NCC[C@@H]1CC[C@@H](NC(=O)Cc2cccnc2)[C@@H](CO)O1,n,n,x,x,x,x,x
O=C(COC(=O)/C=C/c1ccc([N+](=O)[O-])cc1)Nc1ccc(F)cc1,n,n,19.1,n,n,n,n
O=C(CSc1nc2[nH]ncc2c(=O)[nH]1)Nc1ccc(OC(F)(F)F)cc1,n,x,19,n,n,n,n
Cc1ccc(CSCC(=O)N/N=C/c2ccc(OCC(=O)Nc3ccc(C)cc3)cc2)cc1,x,n,27,n,n,n,n
CCOc1cc(/C=N/O)cc(Br)c1OCc1ccc(Cl)cc1,x,n,32,n,n,n,n
Clc1ccc2c(c1)-c1ccccc1C1=NCCN12,n,x,x,x,x,x,x
CC(=O)Nc1ccc(NC(=O)CSc2nnc(NC(=O)C3CC3)s2)cc1,n,n,27.9,n,n,n,n
Cc1cccc(Nc2nnc(SCC(=O)NC3CCCc4ccccc43)s2)c1 (stereo unspecified),n,n,21,n,n,n,n
CC(=O)Nc1ccc(Sc2ncccc2C(=O)Nc2ccc(OC(F)(F)F)cc2)cn1,n,x,51.3,n,n,n,n
CC(=O)N1[C@H](CO)[C@H]2c3ccccc3N(C(=O)c3ccccc3)C[C@H]21,n,n,x,x,x,x,x
COc1ccc2c(Cl)c(C(=O)N/N=C/c3ccncc3)sc2c1,n,n,52,x,x,n,n
CN(C)c1ccc(-c2sc(Nc3ccccc3)n[n+]2-c2ccc(F)cc2)cc1,n,n,n,n,n,n,x
COCC1=C2[C@@H](c3ccccc3)OB(O)C[C@@H]2[C@@H]2C(=O)N(Cc3ccccc3)C(=O)[C@@H]2C1,n,n,x,x,x,x,x
O=C(O)c1ccc(/C=N/Nc2nc3ccccc3[nH]2)cc1,n,n,25,x,x,n,n
COc1ccc2sc(N(CCCN(C)C)C(=O)c3ccc(S(=O)(=O)N4CCc5ccccc5C4)cc3)nc2c1,n,n,33,n,n,n,n
C[C@@H]1CCCCO[C@@H](CN(C)C(=O)Nc2cccc3ccccc23)[C@H](C)CN([C@H](C)CO)C(=O)c2cc(NC(=O)c3ccncc3)ccc2O1,n,n,x,x,x,x,x
Cc1ccccc1-c1nsc(SCC(=O)Nc2ccc3c(c2)OCO3)n1,x,x,n,n,n,n,x
O=C(CSc1nccn(-c2cccc(F)c2)c1=O)Nc1ccc(Cl)cc1F,n,n,21.4,x,x,n,n
COc1ccc(N(C(=O)c2snc(C(N)=O)c2N)C(C(=O)NC2CCCC2)c2cccs2)cc1OC (stereo unspecified),n,x,36.7,x,x,n,n
CC(C)NC(=O)N[C@@H]1CC[C@H](CC(=O)NCc2ccc(Oc3ccccc3)cc2)O[C@@H]1CO,n,n,x,x,x,x,x
CCOC(=O)c1ccc2ncc(C(=O)OCC)c(Nc3ccc(N4CCOCC4)cc3)c2c1,n,x,n,n,n,n,x
COc1ccc(C(=O)Nc2nc3cc(OC)c(OC)cc3c(=O)[nH]2)cc1,x,n,25,n,86,n,n
CN(C)c1ccc(C=C2C=Cc3ccccc32)cc1,n,n,n,n,n,n,x
SMILES,S100A4 MyoIIA,RAD54 inh,dFosB act-1,SR-BI uptake up,SR-BI DiI inh,PvdQ acylase,dFosB act-2
C[C@@H]1CCCCO[C@H](CN(C)S(C)(=O)=O)[C@H](C)CN([C@@H](C)CO)C(=O)c2cc(N(C)C)ccc2O1,n,n,x,x,x,x,x
Cc1cc(NC(=O)c2cccnc2)ccc1NC(=O)c1cc2ccccc2o1,n,n,n,n,n,n,x
CS(=O)(=O)c1ccc2nc(NC(=O)C3=NN(c4ccccc4)C(=O)CC3)sc2c1,n,n,n,n,n,n,x
C=CCN(c1ccccc1OC)S(=O)(=O)c1cccc(C(=O)NCC(c2ccc(OC)cc2)N2CCCC2)c1 (stereo unspecified),n,n,27,n,n,n,n
COc1cccc2c1cc1c(=O)n(CC(=O)N3CCCC3)nc(C)n12,n,n,n,n,n,n,x
Cc1ccc(C(=O)Nc2sc3c(c2C(=O)NCc2ccco2)CCCC3)cc1,x,n,n,n,n,n,x
CO[C@@H]1CN(C)C(=O)c2ccc(NS(=O)(=O)c3ccccc3C)cc2OC[C@@H](C)N(S(=O)(=O)c2ccccc2)C[C@H]1C,n,n,x,x,x,x,x
O=C(NCC(=O)N(c1ccc2c(c1)OCO2)C(C(=O)NC1CCCC1)c1cccs1)c1ccco1 (stereo unspecified),x,n,50.1,n,n,n,n
COc1ccc(CCNC(=O)C(=O)NCc2ccc(Cl)cc2)cc1OC,n,x,42.5,n,n,n,n
O=C(Cn1cnc2c(nnn2-c2ccccc2)c1=O)NCc1ccc(F)cc1,n,n,19,n,n,n,n
CC(=O)Nc1ccc(NC(=O)c2ccc(-c3ccc([N+](=O)[O-])cc3)o2)cc1,n,n,29,n,n,n,n
NNc1nc(Nc2ccccc2)nc(Nc2ccccc2)n1,n,n,46.4,n,n,n,n
Cc1cccn2c(=O)c3cc(C(=O)NCCN4CCOCC4)c(=N)n(CCc4ccccc4)c3nc12,x,n,u,x,x,n,x
COc1ccc(Br)cc1CNC(=O)CCc1nc(-c2ccc(C)cc2)no1,x,n,20.6,n,n,n,n
Cc1ccc(-c2cnc3c(c2)C(=O)N([C@@H](C)CO)C[C@H](C)[C@@H](CN(C)S(C)(=O)=O)O3)cc1,n,n,x,x,x,x,x
Cc1ccc(S(=O)(=O)N[C@@H]2C=C[C@@H](CC(=O)NC3CCCCC3)O[C@@H]2CO)cc1,n,n,x,x,x,x,x
Cc1cc(C)c2nc(N(CCN(C)C)C(=O)c3ccc4ccccc4c3)sc2c1,n,n,21,n,n,n,n
C=CCOC(=O)[C@H]1[C@@H]2C(=O)O[C@@H](c3ccccc3)[C@@H](c3ccccc3)N2[C@@H](c2ccc(OCCOC(=O)[C@@H]3C[C@@H]4C(=O)N[C@@H](Cc5ccccc5)C(=O)N4[C@@H]3c3ccc(O)cc3)cc2)[C@]12C(=O)Nc1ccc(I)cc12,n,n,x,x,x,x,x
CCOC(=O)c1c(C)[nH]c(C(=O)OCC(=O)Nc2ccccc2)c1C,n,n,27.0,n,n,n,n
Cc1ccc(CN2CCSc3ccc(C(=O)NCCCN4CCN(C)CC4)cc32)cc1,n,n,n,n,n,n,x
COC(=O)c1c2oc(c1C(=O)OC)C(=O)N[C@H](Cc1ccccc1)Cn1cc(nn1)[C@H](Cc1ccccc1)NC(=O)N[C@H](CO)CC2,n,n,x,x,x,x,x

# Screening results: PubChem, Broad Institute
